# Source: PubChem BioAssay
# PPC-1+TRAIL kill = PPC-1 cancer cell killing with TRAIL present. PPC-1 cells + TRAIL, ATPLite viability luminescence. cell killing (% activity), % at 4 µM or 5 µM. actives 0.41% (n = 220,000). AID 1443;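 active = cell killing above 50% in the first pass at 4 µM, then a duplicate retest at 5 µM averaging 50% or more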
# FLuc inh counter = inhibits firefly luciferase, flagging false hits in luciferase inhibition screens. ATPLite firefly luciferase biochemical luminescence, 10 min. P08659. AID 1006. actives 1.5% (n = 200,000). inhibition, % at 10 µM;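 active = inhibition above about 50% when tested at 10 µM, limit read from the data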
# Target sequence (P08659 whole entry, looked up): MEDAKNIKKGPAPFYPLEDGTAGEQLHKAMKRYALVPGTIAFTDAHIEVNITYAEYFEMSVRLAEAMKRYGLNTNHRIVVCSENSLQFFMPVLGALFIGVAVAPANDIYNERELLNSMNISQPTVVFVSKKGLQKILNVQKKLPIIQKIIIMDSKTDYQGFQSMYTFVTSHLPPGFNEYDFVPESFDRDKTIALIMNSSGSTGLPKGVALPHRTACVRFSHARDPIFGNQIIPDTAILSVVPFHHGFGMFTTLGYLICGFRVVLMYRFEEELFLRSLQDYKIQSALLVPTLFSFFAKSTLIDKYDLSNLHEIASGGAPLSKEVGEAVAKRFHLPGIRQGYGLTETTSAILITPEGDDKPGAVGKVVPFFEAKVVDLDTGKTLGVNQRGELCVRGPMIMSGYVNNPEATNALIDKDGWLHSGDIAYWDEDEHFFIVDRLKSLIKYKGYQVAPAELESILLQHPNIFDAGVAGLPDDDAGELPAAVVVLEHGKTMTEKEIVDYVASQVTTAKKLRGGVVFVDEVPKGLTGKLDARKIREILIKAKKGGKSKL
# STAT3 blocker = reduces IL-6 driven STAT3 reporter signal; U3A cells, IL-6 STAT3-luciferase reporter, luminescence; host cell line lacks STAT1; inhibition, % at 5.5 µM; actives 0.89% (n = 190,000); AID 862;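 active = inhibition above the mean inhibition across all screened compounds plus 3 SD, cut at about 44% in these data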
# FLuc act counter = affects firefly luciferase, flagging false hits in luciferase stimulation screens; activation factor at 10 µM; 200,000 tested, under 10 active; P08659; AID 1027; ATPlite luciferase biochemical, luminescence, 10 min; 0 = ATP-free wells, 1 = DMSO control;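 active = luciferase activation factor, scaled between plate controls, of at least 2 with compound at 10 µM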
#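 assay system = Luciferase/luciferin detection reagent, cell-free biochemical luciferase assay | also added = ATP substrate | times = 10 min post-reagent at room temperature | measured by = luminescence from luciferase reaction | measure = luciferase activation, seen as luminescence increase over controls | benchmarks = low control with PBS replacing ATP, high control enzyme plus ATP without compound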
# C8 TRAIL sens = sensitizes caspase-8 expressing cells to TRAIL. actives 1% (n = 360,000). NB7+C8 cells + TRAIL, ATPlite viability luminescence. AID 624354. inhibition (viability loss, TRAIL sensitization), % at 10 µM;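 active = compounds causing at least 50% loss of cell viability in the single-dose screen, relative to plate controls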
# HSP90 refold inh = HSP90 refolding inhibition in rabbit reticulocyte lysate; inhibition, % at 5.6 µM; actives 0.91% (n = 290,000); luciferase refolding luminescence, 3 h; AID 1789;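 active = inhibition above the screen-wide mean plus 3 SD, computed separately per campaign, cut at about 16% in these data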;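 also: inhibitors lower the luminescence because luciferase stays unfolded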
# A number is an active result; n = inactive; x = not tested or not shown; ! = repeats disagree. Sampled rows, rich in hits. Any-hit rate of the full collection: about 2.2%.
SMILES,PPC-1+TRAIL kill,FLuc inh counter,STAT3 blocker,FLuc act counter,C8 TRAIL sens,HSP90 refold inh
COc1cccc(NC(=O)c2nn(C)cc2Br)c1,x,x,n,x,n,n
O=C(c1ccc2c3c(cccc13)CC2)N1CCN(c2ncccn2)CC1,x,x,n,x,n,n
O=C(Cn1c(-c2cncs2)nc2ccccc21)NCc1ccccc1,n,n,n,n,n,16
CC(=O)Nc1nc2ccccc2n1CCOc1ccccc1,n,n,n,n,52.4,n
Cc1ccc2nc(-c3ccccc3)cc(C(=O)N(C)CC(=O)Nc3ccccc3Br)c2c1,x,x,x,x,n,x
CN(CC(=O)Nc1ccc(F)cc1)C(=O)Cn1nnc(-c2ccccc2)n1,x,x,x,x,n,n
Cc1cc(C)c(C#N)c(SCC(=O)Nc2cc(C)on2)n1,x,x,x,x,n,x
COc1ccc(OC)c(S(=O)(=O)Nc2ccc(-c3ccc4nncn4n3)cc2)c1,x,x,x,x,66,x
CCOC(=O)Cc1csc(NC(=S)NC(=O)c2ccc(Cl)cc2)n1,n,58.8,n,n,50.9,n
Clc1ccc(-c2nc3n(n2)Cc2ccccc2-3)cc1,n,58,n,n,59,n
CCc1nnc(NC(=O)c2nc(S(=O)(=O)Cc3ccc(C)cc3)ncc2Cl)s1,x,x,x,x,95,n
Cc1ccc(C(=O)N/C(=C\c2ccc(-c3ccccc3[N+](=O)[O-])o2)C(=O)NCCN(C)C)cc1,x,x,x,x,54,n
Cc1cc(C)c[n+](CC(=O)c2c(C)cc(C)c([N+](=O)[O-])c2C)c1,x,x,x,x,n,n
O=C(CNC(=O)c1ccccc1F)N/N=C/c1cc(Br)ccc1OC(=O)/C=C/c1ccco1,n,n,n,n,53.0,n
O=C(NC(=S)Nc1ccc(N2CCCCC2)cc1)c1ccco1,n,63,n,n,n,n
O=C(CCl)Nc1cccc(-c2cnc3ccccc3n2)c1,n,n,n,n,94,n
COCCCN(C(=O)c1cc(Cl)nc2ccccc12)c1c(N)n(Cc2ccccc2)c(=O)[nH]c1=O,x,x,x,x,n,x
CC1(c2ccc(Cl)cc2)NC(=O)N(CC(=O)Nc2cccnc2Cl)C1=O (configuration not stated),x,x,x,x,n,x
O=C(COC(=O)c1cccnc1Cl)c1ccc(OC(F)F)cc1,n,54.1,n,n,n,n
CC(C)COC(=O)N1CC(O)CC1C(=O)O (configuration not stated),n,n,n,n,n,n
CCC1CCCCN1S(=O)(=O)c1ccc(NC(=O)c2nc(S(C)(=O)=O)ncc2Cl)cc1 (configuration not stated),x,x,x,x,92,n
COc1cc(/C=N/N=C(/N)c2nonc2N)cc(Br)c1OCc1ccccc1C,n,n,n,n,n,n
CC(=O)Nc1ccc(NC(=O)c2nc(S(=O)(=O)Cc3ccccc3)ncc2Cl)cc1,x,x,x,x,n,n
CC(C)c1ccc(/C=N\NC(=O)c2ccc(Cn3cccn3)o2)cc1,n,72,n,n,n,n
O=c1c2[nH]c3ccccc3c2ncn1CCC1=CCCCC1,n,n,n,n,n,n
SMILES,PPC-1+TRAIL kill,FLuc inh counter,STAT3 blocker,FLuc act counter,C8 TRAIL sens,HSP90 refold inh
COc1ccc(NC(=O)NC2CCCCCCC2)cc1,x,x,x,x,n,n
O=C(NC1CCN(C(=S)Nc2ccc(F)cc2)CC1)c1ccco1,x,x,x,x,n,n
O=C(Cc1cccc(NC(=O)C2CCN(C(=O)C3CCCCC3)CC2)c1)Nc1cccc(C(=O)N2CCCCC2)c1,x,x,x,x,n,x
CCCCCCCC[n+]1cccc2c3ccccc3ccc21,n,n,87,n,59,n
CC(OC(=O)Cc1c[nH]c2ccccc12)C(=O)Nc1ccccc1[N+](=O)[O-] (configuration not stated),x,x,x,x,n,x
OC(c1cc(C(F)(F)F)nc2c(C(F)(F)F)cccc12)C1CCCCN1 (configuration not stated),x,x,x,x,n,x
CC(=NC1CCCCC1)C1=C(O)c2ccccc2C1=O,n,58,n,n,n,n
O=C1C=C(N2CCOCC2)c2ccccc2C1=O,x,x,x,x,93.1,n
CN1CCN(c2cc(-c3cccc(C(=O)O)c3)nc3ccnn23)CC1,x,x,x,x,n,x
C(=Cc1nc2ccccc2o1)c1ccc2c(c1)OCO2,x,x,x,x,80,x
O=S(=O)(Nc1ccc2c(c1)OCO2)c1ccc(Cl)cc1F,x,x,x,x,n,x
COCCNC(=O)c1cc(-c2ccc3c(c2)OCO3)on1,n,56,n,n,n,n
Cc1ccc(-c2cc(C(=O)N3CCOCC3)c3ccccc3n2)cc1,n,n,n,n,n,n
C#Cc1ccc(NC(=O)C2(C)CCN2C(=O)c2ccccc2CCc2ccccc2)cc1 (configuration not stated),x,x,x,x,89,x
O=C(NNC(=O)c1ccc(S(=O)(=O)N2CCCC2)cc1)c1ccc(Br)cc1,x,x,x,x,n,x
CN(C)c1ccnc2c[cH-]cc12.[Fe].c1ccc(-[c-]2[c-](-c3ccccc3)[c-](-c3ccccc3)[c-](-c3ccccc3)[c-]2-c2ccccc2)cc1 (configuration not stated),n,x,x,x,89!,x
C#Cc1ccc([C@H]2C=C(C(=O)Nc3ccccc3)O[C@@H](OCc3ccc(CO)cc3)C2)cc1,n,x,x,x,88.6,x
CCOC(=O)CNC(=O)CSc1nnc(NC(=O)c2ccc3c(c2)OCO3)s1,x,x,x,x,83,n
Cc1cc(C)cc(Cn2ncc(Cl)c(Cl)c2=O)c1,n,n,n,n,x,n
COc1ccc(NC(=O)CCl)cn1,n,x,x,x,x,n
O=C(Nc1cccc([N+](=O)[O-])c1)c1cc2ccccc2cc1O,n,x,x,x,60,n
O=C(COc1ncnc2ccccc12)c1ccc(Cl)cc1,n,80.2,n,n,n,n
COc1ccc2c(c1OC)C(=O)N(c1cccc(C)c1)C2,n,84,n,n,65,n
CN(C)/C=C/C(=O)c1ccc(-n2cccc2)cc1,n,85,n,n,n,n
COc1cc(S(=O)(=O)Nc2ccccc2)ccc1N=Cc1c(C)[nH]n(-c2ccc(C)cc2)c1=O,n,n,n,n,x,n
COCCn1cnnc1SCC(=O)c1ccc(S(=O)(=O)N2CCCC2)cc1,n,n,n,n,n,n
Cc1ccc(NC2CCCN(C(=O)CCN3CCOCC3)C2)cc1C (configuration not stated),x,x,x,x,n,n
Cc1ccc(C(=O)/C=C/Nc2ccccc2C(N)=O)o1,n,63,n,n,n,n
CCOc1ccc(-c2cc(C(=O)N3CCC(C)CC3)c3ccccc3n2)cc1,x,x,x,x,54,n
